# “And” between values parts separate entries of the source, which are not always exact repeats. Equal values may be shown once.
# Assays:
# [1] = test system: Mus musculus; test: Activity against TLX-5 lymphoma in mice Percent increase in survival time at 40 mg/kg,; assay type: functional
# [2] = test system: Mus musculus; test: Percent increase in life span was measured in mice intracerebrally implanted leukemia L1210 at 15 mg/kg administered intraperitoneally on day 1 only.; assay type: functional; settings: L1210, ip, 24 h, route intraperitoneal
# Outline: (§1)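 Mice implanted intracerebrally with an inoculum of 10⁵ L1210 leukemia cells. Compound given intraperitoneally on day 1 only. Read-outs were median day of death, % increase in life span calculated for animals dying, and 45-day survivors over total mice. Tests were run by an external cancer screening group.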
# [3] = test system: Mus musculus; test: Median day of death was measured in mice intracerebrally implanted leukemia L1210 at 25 mg/kg administered intraperitoneally on day 1.; assay type: functional; settings: route intraperitoneal; outline: as §1
# [4] = test system: Mus musculus; test: Median day of death was measured in mice intracerebrally implanted leukemia L1210 at 10 mg/kg administered intraperitoneally on day 1.; assay type: functional; settings: route intraperitoneal; outline: as §1
# [5] = test system: Mus musculus; test: Activity against TLX-5 lymphoma in mice Percent increase in survival time at 100 mg/kg,; assay type: functional
# [6] = test system: Mus musculus; test: Activity against TLX-5 lymphoma in mice Percent increase in survival time at 10 mg/kg,; assay type: functional
# [7] = test system: Mus musculus; test: Activity against TLX-5 lymphoma in mice Percent increase in survival time at 20 mg/kg,; assay type: functional
# [8] = test system: Mus musculus; test: Percent increase in life span was measured in mice intracerebrally implanted leukemia L1210 at 30 mg/kg administered intraperitoneally on day 1 only.; assay type: functional; settings: L1210, ip, 24 h, route intraperitoneal; outline: as §1
# [9] = test system: Mus musculus; test: Percent increase in life span was measured in mice intracerebrally implanted leukemia L1210 at 140-30 mg/kg administered intraperitoneally on day 1 only; Toxic; assay type: functional, organism-based; outline: as §1
# [10] = test system: Mus musculus; test: Percent increase in life span was measured in mice intracerebrally implanted leukemia L1210 at 25 mg/kg administered intraperitoneally on day 1 only.; assay type: functional; settings: L1210, ip, 24 h, route intraperitoneal; outline: as §1
# [11] = test system: Mus musculus; test: Median day of death was measured in mice intracerebrally implanted leukemia L1210 at 30 mg/kg administered intraperitoneally on day 1.; assay type: functional; settings: route intraperitoneal; outline: as §1
# [12] = test system: Mus musculus; test: Percent increase in life span was measured in mice intracerebrally implanted leukemia L1210 at 10 mg/kg administered intraperitoneally on day 1 only.; assay type: functional; settings: L1210, ip, 24 h, route intraperitoneal; outline: as §1
# [13] = test system: Mus musculus; test: Activity against TLX-5 lymphoma in mice Percent increase in survival time at 5 mg/kg,; assay type: functional
# [14] = test system: Mus musculus; test: Activity against TLX-5 lymphoma in mice Percent increase in survival time at 80 mg/kg,; assay type: functional
# [15] = test system: Mus musculus; test: Median day of death was measured in mice intracerebrally implanted leukemia L1210 at 15 mg/kg administered intraperitoneally on day 1.; assay type: functional; settings: route intraperitoneal; outline: as §1
# [16] = test system: Mus musculus; test: Median day of death was measured in mice intracerebrally implanted leukemia L1210 at 35 mg/kg administered intraperitoneally on day 1.; assay type: functional; settings: route intraperitoneal; outline: as §1
# [17] = test system: Mus musculus; test: Percent increase in life span was measured in mice intracerebrally implanted leukemia L1210 at 35 mg/kg administered intraperitoneally on day 1 only.; assay type: functional; settings: L1210, ip, 24 h, route intraperitoneal; outline: as §1
# [18] = test system: Mus musculus; test: survivors / total number of mice intracerebrally implanted leukemia L1210 at 30 mg/kg administered intraperitoneally on day 1 only. 4-5 day; 8/10; assay type: functional; settings: route intraperitoneal; outline: as §1
# [19] = test system: Mus musculus; test: (§2) Percent increase in life span was measured in mice intracerebrally implanted leukemia L1210 at 80 mg/kg administered intraperitoneally on day 1 only.; assay type: functional; settings: L1210, ip, 24 h, route intraperitoneal; outline: as §1
# [20] = test system: Mus musculus; test: Percent increase in life span was measured in mice intracerebrally implanted leukemia L1210 at 40 mg/kg administered intraperitoneally on day 1 only.; assay type: functional; settings: L1210, ip, 24 h, route intraperitoneal; outline: as §1
# [21] = test system: Mus musculus; test: survivors / total number of mice intracerebrally implanted leukemia L1210 at 60 mg/kg administered intraperitoneally on day 1 only. 4-5 day; 8/10; assay type: functional; settings: route intraperitoneal; outline: as §1
# [22] = test system: Mus musculus; test: survivors / total number of mice intracerebrally implanted leukemia L1210 at 30 mg/kg administered intraperitoneally on day 1 only. 4-5 day; 1/9; assay type: functional; settings: route intraperitoneal; outline: as §1
# [23] = test system: Mus musculus; test: survivors / total number of mice intracerebrally implanted leukemia L1210 at 60 mg/kg administered intraperitoneally on day 1 only. 4-5 day; 9/10; assay type: functional; settings: route intraperitoneal; outline: as §1
# [24] = test system: Mus musculus; test: Percent increase in life span was measured in mice intracerebrally implanted leukemia L1210 at 60 mg/kg administered intraperitoneally on day 1 only.; assay type: functional; settings: route intraperitoneal; outline: as §1
# [25] = test system: Mus musculus; test: Median day of death was measured in mice intracerebrally implanted leukemia L1210 at 40 mg/kg administered intraperitoneally on day 1.; assay type: functional; settings: route intraperitoneal; outline: as §1
# [26] = test system: Mus musculus; test: survivors / total number of mice intracerebrally implanted leukemia L1210 at 80 mg/kg administered intraperitoneally on day 1 only. 4-5 day; 3/8; assay type: functional; settings: route intraperitoneal; outline: as §1
# [27] = test system: Mus musculus; test: Median day of death was measured in mice intracerebrally implanted leukemia L1210 at 80 mg/kg administered intraperitoneally on day 1.; assay type: functional; settings: route intraperitoneal; outline: as §1
# [28] = test system: Mus musculus; test: survivors / total number of mice intracerebrally implanted leukemia L1210 at 40 mg/kg administered intraperitoneally on day 1 only. 4-5 day; 8/9; assay type: functional; settings: route intraperitoneal; outline: as §1
# [29] = test system: Mus musculus; test: survivors / total number of mice intracerebrally implanted leukemia L1210 at 40 mg/kg administered intraperitoneally on day 1 only. 4-5 day; 10/10; assay type: functional; settings: route intraperitoneal; outline: as §1
# [30] = test system: Mus musculus; test: as §2; assay type: functional; settings: L1210, ip, 24 h, route intraperitoneal; outline: as §1; remark: listed apart in the source
# [31] = test system: Mus musculus; test: Percent increase in life span was measured in mice intracerebrally implanted leukemia L1210 at 50 mg/kg administered intraperitoneally on day 1 only.; assay type: functional; settings: L1210, ip, 24 h, route intraperitoneal; outline: as §1
# [32] = test system: Mus musculus; test: survivors / total number of mice intracerebrally implanted leukemia L1210 at 50 mg/kg administered intraperitoneally on day 1 only. 4-5 day; 8/9; assay type: functional; settings: route intraperitoneal; outline: as §1
# [33] = test system: Mus musculus; test: survivors / total number of mice intracerebrally implanted leukemia L1210 at 50 mg/kg administered intraperitoneally on day 1 only. 4-5 day; 8/10; assay type: functional; settings: route intraperitoneal; outline: as §1
# [34] = test system: Mus musculus; test: Median day of death was measured in mice intracerebrally implanted leukemia L1210 at 60 mg/kg administered intraperitoneally on day 1.; assay type: functional; settings: route intraperitoneal; outline: as §1
structure (smiles),measurement,setting,value
O=NN(CCCl)C(=O)NC1C(F)(F)C(F)(F)C(F)(F)C(F)(F)C1(F)F,Increase,[1],11.6%
same,ILS at 15 mg/kg,[2],0%
same,Median day of death,[3],8
same,Median day of death,[4],8
same,Increase,[5],-57.5%
same,Increase,[6],6.3%
same,Increase,[7],-2.2%
same,ILS at 30 mg/kg,[8],0%
same,ILS,[9],Toxic
same,ILS at 25 mg/kg,[10],0%
same,Median day of death,[11],8
same,ILS at 10 mg/kg,[12],0%
same,Increase,[13],4.2%
same,Increase,[14],-38.3%
same,Median day of death,[15],8
same,Median day of death,[16],7
same,ILS at 35 mg/kg,[17],-13%
O=NN(CCCl)C(=O)NC1CCCCC1 [LOMUSTINE],Increase,[1],189.3%
same,No. of survivors,[18],8
same,ILS at 80 mg/kg,[19],135%
same,ILS at 40 mg/kg,[20],257%
same,No. of survivors,[21],8
same,Increase,[5],-36.2%
same,Increase,[6],53.1%
same,No. of survivors,[22],1
same,Increase,[7],95.9%
same,No. of survivors,[23],9
same,ILS,[24],278% and 185%
same,Median day of death,[25],25
same,No. of survivors,[26],3
same,Median day of death,[27],16.5 and 10
same,Median day of death,[11]; 30 mg/kg,37.5 and 15
same,No. of survivors,[28],8
same,Increase,[13],21.2%
same,No. of survivors,[29],10
same,Increase,[14],-25.6%
same,ILS at 80 mg/kg,[30],42%
same,ILS at 50 mg/kg,[31],350%
same,No. of survivors,[32],8
same,No. of survivors,[33],8
same,Median day of death,[34],26.5 and 20
